In publication PMC2651159 (Bioorganic & medicinal chemistry letters, 2008):
pIC50: −log10 of the molar value.

Tests used:
[1] = molecular target: T1, ChTS-DHFR (Cryptosporidium hominis, UniProt A0A0S4TER9); test: Steady-state spectroscopic enzyme inhibition assay; format: biochemical; conditions: for Potency against ChTS-DHFR relative to FMN (in words): among the 50 compounds tested
[2] = test system: TS reaction of ChTS-DHFR; test: Inhibition of the TS reaction alone; format: biochemical, Cryptosporidium hominis; conditions: 300 μM FMN
[3] = molecular target: T2, T. gondii TS-DHFR (Toxoplasma gondii, UniProt Q07422); test: Enzyme inhibition assay, T. gondii TS-DHFR; format: biochemical
T2 sequence (Q07422 1-610): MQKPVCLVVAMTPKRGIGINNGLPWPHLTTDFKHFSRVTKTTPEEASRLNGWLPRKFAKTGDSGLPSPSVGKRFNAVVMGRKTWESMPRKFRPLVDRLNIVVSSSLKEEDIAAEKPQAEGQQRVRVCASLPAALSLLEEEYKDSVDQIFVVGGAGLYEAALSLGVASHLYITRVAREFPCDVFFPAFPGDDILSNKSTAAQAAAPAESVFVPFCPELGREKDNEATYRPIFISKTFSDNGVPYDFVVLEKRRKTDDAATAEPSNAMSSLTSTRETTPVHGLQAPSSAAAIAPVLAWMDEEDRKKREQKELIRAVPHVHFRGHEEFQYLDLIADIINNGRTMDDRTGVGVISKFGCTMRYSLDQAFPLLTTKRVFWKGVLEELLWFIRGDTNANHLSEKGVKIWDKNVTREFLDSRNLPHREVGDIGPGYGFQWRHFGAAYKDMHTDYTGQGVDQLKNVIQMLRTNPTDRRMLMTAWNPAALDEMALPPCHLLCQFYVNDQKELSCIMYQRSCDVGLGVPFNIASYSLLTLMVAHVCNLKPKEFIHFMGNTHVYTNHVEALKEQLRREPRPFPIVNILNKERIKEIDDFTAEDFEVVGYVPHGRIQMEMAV
Method in brief: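 IC50 determined for the test compound against T. gondii TS-DHFR. Enzyme and ligand concentrations were the same as in parallel runs on C. hominis TS-DHFR, human DHFR and human TS. Values are averages of at least three independent experiments.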

[4] = molecular target: T1, ChTS-DHFR; test: Pre-steady-state burst amplitude dose response; format: binding; conditions: substrate in slight excess over enzyme
Method in brief: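 Pre-steady-state kinetics of the DHFR step were observed on the millisecond time scale, with H2F substrate in slight excess over ChTS-DHFR. Burst amplitude was recorded across a dose series of test compound. Amplitude versus concentration was fit to a hyperbolic curve to derive a dissociation constant (Kd).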

[5] = test system: ChTS-DHFR R190G mutant; test: Inhibition of mutant ChTS-DHFR R190G; format: biochemical, Cryptosporidium hominis; conditions: preliminary analysis
[6] = test system: DHFR of ChTS-DHFR; test: Steady-state competition assay; format: biochemical, Cryptosporidium hominis
[7] = test system: DHFR of ChTS-DHFR; test: DHFR single-enzyme turnover; format: biochemical, Cryptosporidium hominis; conditions: enzyme in five-fold excess of H2F
[8] = test system: Cryptosporidium parasite growth; conditions: cited from earlier work

Work on `CC(=O)N[C@@H]1[C@@H](O)[C@H](O[C@@H]2O[C@H](CO)[C@@H](O)[C@H](O)[C@H]2NC(C)=O)[C@@H](CO)O[C@H]1O` [Chitodextrin] yielded a pIC50 [1] of under 3.30.
`C[C@H]1O[C@@H](O[C@H]2[C@@H](O)C[C@H](O[C@H]3[C@@H](O)C[C@H](O[C@H]4CC[C@@]5(C)[C@H](CC[C@@H]6[C@@H]5C[C@@H](O)[C@]5(C)[C@@H](C7=CC(=O)OC7)CC[C@]65O)C4)O[C@@H]3C)O[C@@H]2C)C[C@H](O)[C@@H]1O` [Digoxin, reference compound] showed a pIC50 [1] of under 3.30.
For `Cc1cc2nc3c(=O)[nH]c(=O)nc-3n(C[C@H](O)[C@H](O)[C@H](O)COP(=O)(O)O)c2cc1C` [FMN, Flavin mononucleotide], the “Inhibition of the TS reaction alone” value [2] was “little inhibition”, the “Inhibition of TS-DHFR from Toxoplasma gondii (in words)” value [3] was “did not inhibit” and the “Effect on DHFR burst amplitude” value [4] was “dose-dependent decrease”. The “Inhibitory effect on R190G mutant less than that against WT ChTS-DHFR” value [5] was “approximately 20%”, the “Change in IC50 on varying enzyme concentration” value ([1]; enzyme concentration varied from 80 to 250 nM) was “no resulting change” and the “Mode of inhibition with respect to H2folate” value ([6]; 200 μM FMN) was “noncompetitive (mixed)”. The “Mode of inhibition with respect to NADPH” value ([6]; 200 μM FMN) was “uncompetitive”, the “Vmax, H2F varied” value ([6]; in the presence of 200 μM FMN (no inhibitor: 2.35 ± 0.04)) was 1.8 ± 0.1 µmol/min and the “Vmax, NADPH varied” value ([6]; in the presence of 200 μM FMN (no inhibitor: 2.37 ± 0.03)) was 1.77 ± 0.01 µmol/min. For the same compound, the “Effect on rate of chemistry, DHFR single turnover” value ([7]; 500 μM FMN) was “no decrease” and the “Effect on amplitude of the single-turnover plot” value [7] was “dose-dependent decrease”.
With `CC(=O)N1CCN(c2ccc(OCC3COC(Cn4ccnc4)(c4ccc(Cl)cc4Cl)O3)cc2)CC1` (stereo not drawn) [Ketoconazole, reference compound] the pIC50 [1] was under 3.30.
With `COc1cccc2c1C(=O)C1=C(C2=O)C(O)C2=C(C1O)[C@@H](C[C@@H]1C[C@H](N)[C@@H](O)[C@H](C)O1)C[C@@](O)(/C(C)=N/NC(=O)c1ccccc1)C2` (stereo partly drawn) [Rubidazone] the pIC50 [1] was under 3.30.
For `COC1=C(N)C(=O)c2nc(-c3nc(C(=O)O)c(C)c(-c4ccc(OC)c(OC)c4O)c3N)ccc2C1=O` [Streptonigrin], the “Potency against ChTS-DHFR relative to FMN (in words)” value [1] was “comparable potency”.
In the case of `CC(=O)Oc1ccccc1C(=O)Nc1ncc([N+](=O)[O-])s1` [nitazoxanide], the “Concentration range inhibiting parasite growth” value [8] is given as 1 to 40 µM.
For `Cc1cc2nc3c(=O)[nH]c(=O)nc-3n(C[C@H](O)[C@H](O)[C@H](O)CO)c2cc1C` [riboflavin], the “Potency against ChTS-DHFR relative to FMN (in words)” value [1] was “comparable potency”.
